From PubChem
EphB4 antag – blocks human EphB4 binding to ephrin-B2; EphB4 LBD / TNYL-RAW-Alexa532 peptide, fluorescence polarization; P54760; inhibition, % at 7 µM; AID 720; 0.15% of 97,000 active;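 active = inhibition above the screen-wide mean inhibition plus 3 SD, cut at about 15% in these data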;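 also: 0% = DMSO wells and 100% = excess unlabeled TNYL-RAW peptide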
Target sequence (P54760 whole entry, looked up, the tested form may be a part): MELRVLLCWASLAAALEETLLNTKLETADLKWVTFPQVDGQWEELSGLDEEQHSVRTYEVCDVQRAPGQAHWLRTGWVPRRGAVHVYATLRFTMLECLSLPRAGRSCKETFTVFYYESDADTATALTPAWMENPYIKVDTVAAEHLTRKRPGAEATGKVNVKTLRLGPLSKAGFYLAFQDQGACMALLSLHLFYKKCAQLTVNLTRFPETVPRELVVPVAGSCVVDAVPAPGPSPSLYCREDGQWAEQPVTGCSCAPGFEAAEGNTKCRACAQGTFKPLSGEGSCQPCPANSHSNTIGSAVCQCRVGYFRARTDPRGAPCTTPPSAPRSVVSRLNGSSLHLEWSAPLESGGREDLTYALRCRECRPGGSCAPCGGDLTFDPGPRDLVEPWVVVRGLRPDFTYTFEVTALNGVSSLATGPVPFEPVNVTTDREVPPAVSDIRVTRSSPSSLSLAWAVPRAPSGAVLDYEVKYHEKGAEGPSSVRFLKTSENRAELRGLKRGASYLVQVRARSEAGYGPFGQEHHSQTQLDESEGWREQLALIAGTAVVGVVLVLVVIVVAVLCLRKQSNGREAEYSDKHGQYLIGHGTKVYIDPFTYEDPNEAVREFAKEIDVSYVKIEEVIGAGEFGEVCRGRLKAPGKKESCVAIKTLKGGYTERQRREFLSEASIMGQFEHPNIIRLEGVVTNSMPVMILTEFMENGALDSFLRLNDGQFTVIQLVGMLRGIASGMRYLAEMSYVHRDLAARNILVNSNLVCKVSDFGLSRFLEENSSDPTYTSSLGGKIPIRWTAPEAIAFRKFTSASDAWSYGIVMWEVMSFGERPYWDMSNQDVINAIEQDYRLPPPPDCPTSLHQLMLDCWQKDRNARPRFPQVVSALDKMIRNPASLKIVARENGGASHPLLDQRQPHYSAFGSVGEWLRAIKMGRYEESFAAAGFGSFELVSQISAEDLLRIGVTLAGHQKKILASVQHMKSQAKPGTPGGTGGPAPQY
PLK1 PBD inh – Plk1 (human) PBD binding inhibition; 0.13% of 97,000 active; inhibition, %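 (tested at about 20 µM)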; Plk1 PBD phosphopeptide binding, fluorescence polarization; P53350; AID 693; in the data active = inhibition above about 34%, passing the limit was not always enough
PTPN22 inh 2 – LYP (human) phosphatase inhibition | 0.21% of 96,000 active | recombinant LYP catalytic domain, DiFMUP fluorescence | inhibition, % at 2 µM;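 active = inhibition at 2 µM at or above a set limit, the screen mean plus 3 SD, cut at about 24% in these data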;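 also: 0% = DMSO with enzyme and 100% = enzyme fully blocked by orthovanadate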
HIV Rev-RRE inh – HIV Rev-RRE protein-RNA interaction inhibition; P05866; Rev peptide-RRE RNA binding, FRET; inhibition, % at 8 µM; 0.79% of 97,000 active; AID 704;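 active = inhibition above the screen-wide mean plus 3 SD, cut at about 35% in these data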;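 also: 0% = median DMSO wells and 100% = median Neomycin B control wells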
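Test system – labelled RRE RNA duplex and labelled Rev peptide · Signal – fluorescein-to-Cy5 FRET, 480 nm excitation · Evaluation – % inhibition of FRET ratio versus controls · Benchmarks – DMSO low control, neomycin B high control · Incubation – 5 min RNA-compound premix plus 15 min binding step, 25 °C · Medium – HEPES pH 7.5 salt buffer with EDTA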
PTPN22 act – LYP (human) phosphatase activation | Q9Y2R2 | recombinant LYP, DiFMUP fluorescence; 0 = plate median, 100 = signal doubled | activation, % at 2 µM | 0.11% of 96,000 active;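 active = activation at 2 µM above a set limit, the mean plus 5 SD, cut at about 37% in these data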
PLK1 kinase inh – blocks human PLK1 kinase activity; P53350; recombinant PLK1 kinase, TR-FRET peptide phosphorylation; inhibition, % at 10 µM; 0.53% of 97,000 active;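 active = inhibition of 50% or more in the single-concentration screen; inactive = inhibition below 50%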;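 also: 0% = DMSO max control and 100% = H-89 dihydrochloride min control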
* hit, by the source's call; · = no result given; [ ] = remark or other dose. Shown are actives, neighbours in structure and some others; about 1.8% of the full set was active somewhere.

SMILES	EphB4 antag	PLK1 PBD inh	PTPN22 inh 2	HIV Rev-RRE inh	PTPN22 act	PLK1 kinase inh
CN1CCC2(CC1)C1CN(C)CC=C1C(C#N)=C(N)C2(C#N)C#N (stereo not drawn)	0	-8	7	74*	-9	9
Cc1ccc2nc3sc(C(=O)NCc4ccco4)c(N)c3cc2c1	-5	-13	6	37*	-6	-8
On1cnnc1-c1ccccc1	-5	2	-11	4	11	1
Cc1[nH]nc2c1C1(CCOCC1)C(C#N)=C(N)O2	-3	-12	-3	7	2	29
O=C(Nc1nnc(-c2ccc3c(c2)CCCC3)o1)C1COc2ccccc2O1 (stereo not drawn)	8	-21	9	10	-10	3
Cc1nc(OCc2ccccc2)c2sc3nc4c(cc3c2n1)COC(C)(C)C4	5	-10	3	11	-1	-9
N#CC1=C(N)SC(N)=C(C#N)C1CCc1ccccc1	-9	-16	5	79*	-2	0
Cc1c(C(=O)O)nn(-c2ccccc2)c(=O)c1C#N	-4	1	·	7	·	63*
c1cc2c3c(cccc3c1)C(N1CCN(C3=Nc4cccc5cccc3c45)CC1)=N2	-4	-2	11	40*	-15	-3
C#CCSc1nnc(-c2sc(-c3ccccc3)nc2C)n1C	-3	-31	15	4	-12	-17
COc1ccccc1-c1nnc(SCC(=O)Nc2ccc(S(N)(=O)=O)cc2)n1C	-2	-15	1	0	-1	-7
COCCCn1cc(C(=O)c2cc(OC)ccc2OCC(=O)Nc2cc(C)on2)cc(C#N)c1=O	9	7	-1	9	-1	13
C=CCN1C(=O)C(O)(CC(=O)c2ccc(-n3cccc3)cc2)c2ccccc21 (stereo not drawn)	-5	-13	2	2	0	-13
Cc1ccccc1NC(=O)CCC(=O)N/N=C/c1ccncc1	·	·	·	·	·	23
N#CC1=C(N)SC(N)=C(C#N)C1c1cccc(Oc2ccccc2)c1	11	-6	17	80*	-12	-17
Cc1cc(O)cc(O)c1-c1onc(C(F)(F)F)c1-c1cscn1	6	15	1	5	-4	58*
CCOC(=O)c1cnn(-c2nc(-c3ccccc3)cs2)c1C(F)(F)F	-1	20	8	24	-6	-19
CCCCNC(=O)C(C#N)c1nc2ccccc2nc1N1CCN(c2ccccc2F)CC1 (stereo not drawn)	10	16	5	9	-5	-2
N#CC1=C(N)SC(N)=C(C#N)C1Cc1ccccc1	14	4	-8	47*	6	43
COc1ccc(CN=Cc2[nH]c3ccc(Br)c(Cl)c3c2O)cc1	13	-7	-1	125*[fluorescence artefact?]	-1	-11
Cc1cc2c(cc1C)NC(c1c(C)n(C)n(-c3ccccc3)c1=O)C1=C(CC(C)(C)CC1=O)N2 (stereo not drawn)	5	4	6	107*[fluorescence artefact?]	-4	-8
c1ccc(-c2cc(-c3nnc4n3N=C(c3ccc5ccccc5c3)CS4)[nH]n2)cc1	3	2	30*	5	-26	-10
N#CC1=C(N)SC(N)=C(C#N)C1c1ccc(C(F)(F)F)cc1	-3	5	9	42*	-3	-11
CCOc1ccc(N=C2NC(=O)S/C2=C\c2ccc(Cl)cc2)cc1	-1	14	26*	4	-22	-11
N#Cc1c(-c2ccco2)cc(-c2cccnc2)nc1N	0	36	-1	14	-1	55*
SMILES	EphB4 antag	PLK1 PBD inh	PTPN22 inh 2	HIV Rev-RRE inh	PTPN22 act	PLK1 kinase inh
Cc1onc(-c2ccccc2)c1C(=O)Nc1ccc(S(=O)(=O)NC2=NCCCCC2)cc1	20*	-31	3	11	-4	11
Cc1n[nH]c(C)c1N1C(=O)c2cccc3c(N4CCCCCC4)ccc(c23)C1=O	4	-182	4	134*[fluorescence artefact?]	-4	-104
COC(=O)C1=NN(c2ccc(C)cc2)C2(S1)SC(C(C)=O)=C(C)N2c1ccccc1 (stereo not drawn)	-2	4	-1	37*	2	-6
Cc1ccc(C(=O)/C=C/c2ccc3c(c2)OCO3)o1	-6	-33	9	1	-5	64*
Cc1ccc(C(=O)C[n+]2cccc3ccccc32)cc1	-4	-24	24	34	-22	-9
COc1ccc(-c2ccnc3nc(N4CCN(c5ccccc5)CC4)nn23)cc1	-2	-23	14	4	-12	-8
CCCC1C2CN(C(C)C)CC=C2C(C#N)=C(N)C1(C#N)C#N (stereo not drawn)	6	-1	-7	70*	5	-5
C/C(CCc1ccc2c(c1)OCO2)=N\N=C(/N)SC1CC(=O)N(c2ccccc2F)C1=O (stereo not drawn)	8	-14	7	6	-4	-7
COC(=O)C1=NN(c2ccccc2)C2(S1)SC(C(C)=O)=C(C)N2c1ccccc1 (stereo not drawn)	6	25	1	0	2	-3
O=C(CN(C(=O)CNC(=O)c1ccco1)c1ccc2c(c1)OCO2)NC1CCCCC1	-5	-7	29*	1	-30	-5
O=C1C2CC=CCC2C(=O)N1c1ccc(Cc2ccncc2)cc1 (stereo not drawn)	-3	38	-1	-1	4	-8
COc1cccc(-c2nc(-c3ccc(NC(=O)c4cccs4)cc3)no2)c1	-1	-12	-2	1	7	-13
O=c1[nH]cnc2scc(-c3ccccc3)c12	-10	15	-2	0	-1	68*
Cc1ccc(N(C(=O)Cn2nnc(-c3ccc(F)cc3)n2)C(CC(C)C)C(=O)NCC2CCCO2)cc1 (stereo not drawn)	-6	-16	2	-2	1	-5
C=CCN=C(NC#N)SCC(=O)c1cccc(OC)c1	5	10	5	3	-6	39
COc1ccc(S(=O)(=O)Cc2ccc(C(=O)NCc3ccccn3)o2)cc1	1	3	·	9	·	68*
COC(=O)c1ccccc1S(=O)(=O)Nc1ccc(OC)nc1	6	8	-1	8	0	7
CCN(CC)c1ccc2cc(-c3nc4ccccc4[nH]3)c(=O)oc2c1	-4	-112	4	135*[fluorescence artefact?]	-6	-311
COc1ccc(-c2ccc3c(N)c(C(=O)c4cccc(OC)c4)sc3n2)cc1	-2	18	7	55*	-9	-16
Cc1ccsc1C1C=C(c2cccc(Br)c2)Nc2ncnn21 (stereo not drawn)	-8	-29	3	81*[fluorescence artefact?]	-3	2
Cc1ccc(C)c2nc3sc(C(=O)N4CCCc5ccccc54)c(N)c3cc12	3	-45	3	62*	1	-18
Cc1cccc(N2CCN(C(=O)C(Cc3ccccc3)n3cccc3)CC2)c1C (stereo not drawn)	-2	22	4	-6	-4	-10
